Data: ChEMBL document CHEMBL1153864, “Phase transfer catalyzed synthesis of bis-quinolines: antileishmanial activity in experimental visceral leishmaniasis and in vitro antibacterial evaluation” (Eur J Med Chem, 2009)
Converted amounts (≈) assume the structure as drawn. The source made the active and inactive calls. No cut-off for these calls is given here.

Legend:
[1] = system: Leishmania donovani; test: Antileishmanial activity against Leishmania donovani MHOM/IN/1983/AG83 promastigotes infected BALB/c mouse assessed as liver weight at 5.5 mg/kg, ip administered two times per week for 4 weeks; type: functional; details: route intraperitoneal
How it was run: (§1)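 BALB/c mice (4-6 weeks) were infected iv with 2 × 10^7 freshly transformed promastigotes. One month later, groups were dosed ip in 0.2% Tween 80 in PBS (0.02 M), twice weekly for one month (8 doses); controls got vehicle only. Mice were killed one month post-treatment and spleen and liver were weighed. Parasite load came from Giemsa impression smears as organ weight (mg) × amastigotes per cell nucleus × 2 × 10^5. Values are mean ± S.E. of 5 mice; unpaired t-test.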

[2] = system: Leishmania donovani; test: Antileishmanial activity against Leishmania donovani MHOM/IN/1983/AG83 promastigotes assessed as induction of vacuolization at 2 ug/ml after 2 hrs by transmission electron microscopy; type: functional, organism-based
How it was run: (§2)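 Log-phase promastigotes, grown at 22 °C in M199 with 10% FBS, were exposed for 2 h to the compound; controls received 0.1% DMSO alone. Cells were then sectioned, stained on copper grids with uranyl acetate and lead acetate for 10-15 min each, and examined by TEM for ultrastructural changes.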

[3] = system: Vibrio cholerae; test: Antibacterial activity against Vibrio cholerae 569B at 10 ug/ml after 24 hrs by agar dilution method; type: functional, organism-based
[4] = system: Bacillus licheniformis; test: Antibacterial activity against […] Bacillus licheniformis NCTC 10341 at 10 ug/ml after 24 hrs by agar dilution method; type: functional, organism-based
How it was run: (§3)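 Agar dilution MIC. Compound dissolved in sterile 0.2% DMSO, diluted in distilled water and mixed into molten nutrient agar (pH 7.2–7.4) at 5, 10, 25, 50; plate with 0.2% DMSO as control. Gram-positives grown 18 h in nutrient broth, Gram-negatives in peptone water. Stationary-phase suspension set to 0.5 McFarland, diluted 1:100, spot-inoculated at about 10^5 CFU per loopful. Plates held 24 h at 37 °C (up to 72 h if needed). MIC is the lowest level with no growth.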

[5] = system: Leishmania donovani; test: Antileishmanial activity against Leishmania donovani MHOM/IN/1983/AG83 promastigotes infected BALB/c mouse assessed as reduction in liver parasite burden at 12.5 mg/kg, ip administered two times per week for 4 weeks relative to control; type: functional; parameters: scale not given: the % may be the effect or the level left; details: route intraperitoneal; how it was run: as §1
[6] = system: Vibrio cholerae; test: Antibacterial activity against Vibrio cholerae 582 at 50 ug/ml after 24 hrs by agar dilution method; type: functional; details: Vibrio cholerae, 582, 24 h
[7] = system: Leishmania donovani; test: Antileishmanial activity against Leishmania donovani MHOM/IN/1983/AG83 promastigotes assessed as induction of membrane blebbing at 11.5 ug/ml after 2 hrs by transmission electron microscopy; type: functional, organism-based; how it was run: as §2
[8] = Down regulation of IL6 release Leishmania donovani MHOM/IN/1983/AG83 infected interferon gamma-stimulated golden Syrian hamster peritoneal macrophages; type: functional, cell-based; details: Mesocricetus auratus; Macrophage
[9] = system: Staphylococcus aureus; test: Antibacterial activity against Staphylococcus aureus ML6 ug/ml after 24 hrs by agar dilution method; type: functional; details: ML6, 24 h; how it was run: as §3
[10] = system: Shigella dysenteriae; test: Antibacterial activity against Shigella dysenteriae 6 NCTC 100/54 at 50 ug/ml after 24 hrs by agar dilution method; type: functional; details: 6 NCTC 100/54, 24 h
[11] = system: Escherichia coli; test: Antibacterial activity against Escherichia coli K-12 Row at 25 ug/ml after 24 hrs by agar dilution method; type: functional, organism-based; how it was run: as §3
[12] = system: Leishmania donovani; test: Antileishmanial activity against Leishmania donovani MHOM/IN/1983/AG83 promastigotes assessed as induction of kinetoplast enlargement at 11.5 ug/ml after 2 hrs by transmission electron microscopy; type: functional, organism-based
[13] = system: Proteus mirabilis; test: Antibacterial activity against Proteus mirabilis 175 at 50 ug/ml after 24 hrs by agar dilution method; type: functional; details: Proteus mirabilis, 175, 24 h; how it was run: as §3
[14] = system: Leishmania donovani; test: Antileishmanial activity against Leishmania donovani MHOM/IN/1983/AG83 promastigotes infected BALB/c mouse assessed as reduction in liver parasite burden at 5.5 mg/kg, ip administered two times per week for 4 weeks relative to control; type: functional; parameters: scale not given: the % may be the effect or the level left; details: route intraperitoneal; how it was run: as §1
[15] = system: Mus musculus; test: Toxicity in BALB/c mouse assessed as effect on blood urea levels at 5.5 mg/kg, ip administered two times per week for 4 weeks; type: organism-based; parameters: dose 5.5 mg/kg, route intraperitoneal; details: in vivo, 672 h
How it was run: (§4)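 Normal BALB/c mice were dosed ip twice per week for 4 weeks. Blood was collected one month after treatment, and serum SGPT and SGOT (IU/l) and blood urea (mg/dl) were measured with commercial kits and compared with untreated normal mice.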

[16] = system: Proteus mirabilis; test: Antibacterial activity against Proteus mirabilis 175 after 24 hrs by agar dilution method; type: functional; details: Proteus mirabilis, 175, 24 h; how it was run: as §3
[17] = system: Leishmania donovani; test: Antileishmanial activity against Leishmania donovani MHOM/IN/1983/AG83 promastigotes infected BALB/c mouse assessed as spleen weight at 5.5 mg/kg, ip administered two times per week for 4 weeks; type: functional; details: route intraperitoneal; how it was run: as §1
[18] = system: Escherichia coli; test: Antibacterial activity against Escherichia coli ATCC 25938 at 25 ug/ml after 24 hrs by agar dilution method; type: functional, organism-based; how it was run: as §3
[19] = system: Escherichia coli; test: Antibacterial activity against Escherichia coli ATCC 25938 at 50 ug/ml after 24 hrs by agar dilution method; type: functional; details: ATCC 25938, 24 h; how it was run: as §3
[20] = system: Bacillus licheniformis; test: Antibacterial activity against […] Bacillus licheniformis NCTC 10341 after 24 hrs by agar dilution method; type: functional; details: NCTC 10341, 24 h; how it was run: as §3
[21] = Down regulation of TNFalpha release Leishmania donovani MHOM/IN/1983/AG83 infected bacterial liposaccharide-stimulated golden Syrian hamster peritoneal macrophages; type: functional, cell-based; details: Mesocricetus auratus; Macrophage
[22] = system: Shigella dysenteriae; test: Antibacterial activity against Shigella dysenteriae 6 NCTC 100/54 at 5 ug/ml after 24 hrs by agar dilution method; type: functional, organism-based
[23] = system: Escherichia coli; test: Antibacterial activity against Escherichia coli ATCC 25938 after 24 hrs by agar dilution method; type: functional; details: ATCC 25938, 24 h; how it was run: as §3
[24] = system: Salmonella typhimurium; test: Antibacterial activity against Salmonella Typhimurium NCTC 74 at 5 ug/ml after 24 hrs by agar dilution method; type: functional, organism-based; details: Salmonella enterica subsp. enterica serovar Typhimurium; how it was run: as §3
[25] = system: Mus musculus; test: Toxicity in BALB/c mouse assessed as effect on serum glutamate pyruvate transaminase levels at 12.5 mg/kg, ip administered two times per week for 4 weeks; type: organism-based; parameters: dose 12.5 mg/kg, route intraperitoneal; details: in vivo, 672 h; how it was run: as §4
[26] = system: Shigella dysenteriae; test: Antibacterial activity against Shigella dysenteriae 7 NCTC 519/66 after 24 hrs by agar dilution method; type: functional; details: 7 NCTC 519/66, 24 h
[27] = system: Bacillus licheniformis; test: Antibacterial activity against […] Bacillus licheniformis NCTC 10341 at 25 ug/ml after 24 hrs by agar dilution method; type: functional, organism-based; how it was run: as §3
[28] = system: Proteus mirabilis; test: Antibacterial activity against Proteus mirabilis 175 at 25 ug/ml after 24 hrs by agar dilution method; type: functional, organism-based; how it was run: as §3
[29] = system: Staphylococcus aureus; test: Antibacterial activity against Staphylococcus aureus ML6 at 50 ug/ml after 24 hrs by agar dilution method; type: functional; details: ML6, 24 h; how it was run: as §3
[30] = system: Vibrio cholerae; test: Antibacterial activity against Vibrio cholerae 569B after 24 hrs by agar dilution method; type: functional

With Clc1ccc(OCOc2ccc(Cl)c3cccnc23)c2ncccc12 the Activity [1] was 1120 mg, the Activity [2] was “Active” and the Activity [3] was “inactive”. The Activity [4] was “inactive”, the Activity [5] was 98.49% and the inhibition at 50 µg/mL [6] was 100%. The Activity [7] was “Active”, the Activity [8] was “Active” and the MIC [9] was 10 µg/mL (≈ 26.9 µM). For the same molecule, the inhibition at 50 µg/mL [10] was 100%, the Activity [11] was “inactive” and the Activity [12] was “Active”. For the same molecule, the inhibition at 50 µg/mL [13] was 100%, the Activity [14] was 78% and the Activity [15] was “Non-toxic”. The MIC [16] was 50 µg/mL (≈ 135 µM), the Activity [17] was 175 mg and the Activity [18] was “inactive”. The inhibition at 50 µg/mL [19] was 100%, the MIC [20] was 50 µg/mL (≈ 135 µM) and the Activity [21] was “Active”. For the same molecule, the Activity [22] was “inactive”, the MIC [23] was 50 µg/mL (≈ 135 µM) and the Activity [24] was “inactive”. The Activity [25] was “Non-toxic”, the MIC [26] was 10 µg/mL (≈ 26.9 µM) and the Activity [27] was “inactive”. For the same molecule, the Activity [28] was “inactive”, the inhibition at 50 µg/mL [29] was 100% and the MIC [30] was 25 µg/mL (≈ 67.3 µM).
